# From ChEMBL document CHEMBL1914438, “Synthesis and biological activity of novel N-cycloalkyl-(cycloalkylaryl)-2-[(3-R-2-oxo-2H-[1,2,4]triazino[2,3-c]quinazoline-6-yl)thio]acetamides” (2011)
# Experiments:
# Assay type in all cases: functional
# ACHN [1] = test: Cytotoxicity against human ACHN cells assessed as cell growth at 10^-5 M after 48 hrs by SRB assay; details: read-out: Activity
# How it was run: (§1)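 NCI 60-cell-line one-dose primary screen: cells inoculated and preincubated 24–48 h, then test agent added at a single 10^-5 M concentration for a further 48 h. Endpoint is sulforhodamine B protein staining read spectrophotometrically. Reported as percent growth relative to untreated control cells.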
# HOP-62 = test: Growth inhibition of human HOP62 cells after 48 hrs by SRB assay; details: HOP-62, 48 h
# How it was run: (§2)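 NCI panel of about 60 human tumor lines, 48 h continuous exposure at five 10-fold dilutions from 10^-4 to 10^-8 M. SRB protein staining was read as absorbance at time zero, in untreated controls and at each concentration. GI50 is the concentration giving 50% lower net protein increase than controls. TGI is where Ti = Tz, and LC50 is 50% protein loss versus start.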
# COLO 205 [2] = test: Growth inhibition of human COLO205 cells after 48 hrs by SRB assay; details: COLO 205, 48 h; how it was run: as §2
# SF-295 = test: Growth inhibition of human SF295 cells after 48 hrs by SRB assay; details: SF-295, 48 h
# How it was run: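 NCI 60-cell-line human tumor panel. Cells were inoculated and preincubated for 24–48 h, then exposed continuously to compound for 48 h. Primary screen used a single 10^-5 M concentration. Growth was measured by sulforhodamine B protein staining, read spectrophotometrically, and reported as percent growth versus untreated controls. Selected compounds were also run at five 10-fold dilutions (10^-4 to 10^-8 M) to derive GI50 from time-zero-corrected absorbances.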
# LOX IMVI = test: Growth inhibition of human LOXIMVI cells after 48 hrs by SRB assay; how it was run: as §2
# OVCAR-3 = test: Growth inhibition of human OVCAR3 cells after 48 hrs by SRB assay; details: OVCAR-3, 48 h; how it was run: as §2
# ACHN [3] = test: Growth inhibition of human ACHN cells after 48 hrs by SRB assay; how it was run: as §2
# CAKI-1 = test: Growth inhibition of human Caki1 cells after 48 hrs by SRB assay; details: CAKI-1, 48 h; how it was run: as §2
# MDA-MB-231 = test: Growth inhibition of human MDA-MB-231 cells after 48 hrs by SRB assay; details: MDA-MB-231, 48 h; how it was run: as §2
# [4] = tested on: Photobacterium leiognathi; test: Antibacterial activity against Photobacterium leiognathi Sh1 assessed as inhibition of bacterial luminescence at 0.25 mg/mL after 10 mins by bioluminometry-based chronic action test; parameters: scale not given: the % may be the effect or the level left; details: in the assay text read “after 16 to 18 hrs” for “after 10 mins”
# How it was run: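 Chronic (growth plus luminescence) test with P. leiognathi Sh1 at 10^5 cells/mL in chloride solution, compounds added in DMSO. After 10 min at 25 °C, growth medium added at 1:50 and the mix incubated 16–18 h at 30 °C. Luminescence then measured by bioluminometer as % of untreated control. Tetracycline reference.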
# EKVX = test: Cytotoxicity against human EKVX cells assessed as cell growth at 10^-5 M after 48 hrs by SRB assay; details: read-out: Activity; how it was run: as §1
# NCI-H322M = test: Cytotoxicity against human NCI-H322M cells assessed as cell growth at 10^-5 M after 48 hrs by SRB assay; details: read-out: Activity
# How it was run: (§3)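 NCI human tumor cell line panel from nine cancer types. Each line was inoculated and preincubated 24–48 h, then exposed to a single concentration (10^-5 M) for 48 h. Growth was read by sulforhodamine B protein staining, measured spectrophotometrically. Value reported as percent growth of treated cells relative to untreated controls.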
# OVCAR-4 = test: Cytotoxicity against human OVCAR4 cells assessed as cell growth at 10^-5 M after 48 hrs by SRB assay; details: OVCAR-4, 48 h, read-out: Activity; how it was run: as §3
# COLO 205 [5] = test: Cytotoxicity against human COLO205 cells assessed as cell growth at 10^-5 M after 48 hrs by SRB assay; details: COLO 205, 48 h, read-out: Activity; how it was run: as §1
# [6] = tested on: Photobacterium leiognathi; test: Antibacterial activity against Photobacterium leiognathi Sh1 assessed as inhibition of bacterial luminescence at 0.025 mg/mL after 10 mins by bioluminometry-based acute action test; parameters: scale not given: the % may be the effect or the level left
# How it was run: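 Marine P. leiognathi Sh1 (Azov Sea shrimp isolate) diluted in chloride solution to 10^5 cells/mL; compounds suspended in DMSO mixed with 1 mL bacterial suspension. Acute test: 10 min at 25 °C, then bioluminescence measured by bioluminometer as % of compound-free control. Tetracycline reference.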
# [7] = read-out: pLC50 (the source's name) (converted)
smiles,measurement,setting,value
CCC1C2CCC(C2)C1NC(=O)CSc1nc2ccccc2c2nc(=O)c(-c3ccc(OC)cc3)nn12 (stereo unspecified),growth at 10 µM,ACHN [1],-17.1%
same,GI50,HOP-62,2.45 µM
same,CC50,HOP-62; [7],36.3 µM
same,TGI,HOP-62; read-out: pTGI (converted),11.5 µM
same,GI50,COLO 205 [2],3.47 µM
same,CC50,COLO 205 [2]; [7],> 50.1 µM
same,TGI,COLO 205 [2]; read-out: pTGI,> 50.1 µM
same,GI50,SF-295,3.47 µM
same,CC50,SF-295; [7],> 50.1 µM
same,TGI,SF-295; read-out: pTGI (converted),21.9 µM
same,GI50,LOX IMVI,3.55 µM
same,CC50,LOX IMVI; [7],> 50.1 µM
same,TGI,LOX IMVI; read-out: pTGI (converted),18.2 µM
same,GI50,OVCAR-3,1.48 µM
same,CC50,OVCAR-3; [7],28.2 µM
same,TGI,OVCAR-3; read-out: pTGI (converted),5.62 µM
same,GI50,ACHN [3],1.91 µM
same,CC50,ACHN [3]; [7],> 50.1 µM
same,TGI,ACHN [3]; read-out: pTGI,> 50.1 µM
same,GI50,CAKI-1,3.72 µM
same,CC50,CAKI-1; [7],> 50.1 µM
same,TGI,CAKI-1; read-out: pTGI (converted),38.9 µM
same,GI50,MDA-MB-231,3.09 µM
same,CC50,MDA-MB-231; [7],> 50.1 µM
same,TGI,MDA-MB-231; read-out: pTGI (converted),20.9 µM
same,Activity,[4],80%
same,growth at 10 µM,EKVX,25.6%
same,growth at 10 µM,NCI-H322M,65.6%
same,growth at 10 µM,OVCAR-4,-58.5%
same,growth at 10 µM,COLO 205 [5],28.6%
same,Activity,[6],38.5%
